Source: ChEMBL document CHEMBL1142894, “Preparation of 5-aryl-3-alkylthio-l,2,4-triazoles and corresponding sulfones with antiinflammatory-analgesic activity” (Bioorg Med Chem, 2007)
The source made the active and inactive calls. The calls are words filed in the database; no cut-off is given here.

Assays:
Mus musculus [1] = assay: Antiinflammatory activity against carrageenan-induced paw edema in Swiss albino mouse assessed as swelling thickness at 100 mg/kg, po after 90 mins; assay type: functional
Procedure, shortened: (§1)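 Oral dosing in 0.5% CMC; vehicle to controls. Then carrageenan (0.5 mg/25 ll, freshly suspended in 154 mM saline) injected into the right hind paw subplantar tissue; saline into the left paw. Right-left footpad thickness difference measured by dial gauge calliper every 90 min over 6 h. Inhibition % is relative to vehicle control. n = 6; mean ± SEM.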

Mus musculus [2] = assay: Antiinflammatory activity against carrageenan-induced paw edema in Swiss albino mouse assessed as swelling thickness at 100 mg/kg, po after 180 mins; assay type: functional; procedure, shortened: as §1
Mus musculus [3] = assay: Antiinflammatory activity against carrageenan-induced paw edema in Swiss albino mouse assessed as swelling thickness at 100 mg/kg, po after 270 mins; assay type: functional; procedure, shortened: as §1
Mus musculus [4] = assay: Antiinflammatory activity against carrageenan-induced paw edema in Swiss albino mouse assessed as swelling thickness at 100 mg/kg, po after 360 mins; assay type: functional; procedure, shortened: as §1
Mus musculus [5] = assay: Inhibition of carrageenan-induced paw edema in Swiss albino mouse at 100 mg/kg, po after 90 mins relative to control; assay type: functional; details: 1.5 h; procedure, shortened: as §1
Mus musculus [6] = assay: Inhibition of carrageenan-induced paw edema in Swiss albino mouse at 100 mg/kg, po after 180 mins relative to control; assay type: functional; details: 3 h; procedure, shortened: as §1
Mus musculus [7] = assay: Inhibition of carrageenan-induced paw edema in Swiss albino mouse at 100 mg/kg, po after 270 mins relative to control; assay type: functional; details: 4.5 h; procedure, shortened: as §1
Mus musculus [8] = assay: Inhibition of carrageenan-induced paw edema in Swiss albino mouse at 100 mg/kg, po after 360 mins relative to control; assay type: functional; details: 6 h; procedure, shortened: as §1
Mus musculus [9] = assay: Analgesic activity against p-benzoquinone-induced abdominal constriction in Swiss albino mouse assessed as number of writhings at 25 mg/kg, po; assay type: functional, Abdomen
Procedure, shortened: (§2)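 Test samples given orally in 0.5% CMC; vehicle to controls. 60 min later, 2.5% (v/v) p-benzoquinone in distilled water, 0.1 ml/10 g, given i.p. Mice housed singly; writhes counted for 15 min starting 5 min after injection. Activity is % change from vehicle controls. n = 6; mean ± SEM.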

Mus musculus [10] = assay: Analgesic activity against p-benzoquinone-induced abdominal constriction in Swiss albino mouse assessed as number of writhings at 50 mg/kg, po; assay type: functional, Abdomen; procedure, shortened: as §2
Mus musculus [11] = assay: Analgesic activity against p-benzoquinone-induced abdominal constriction in Swiss albino mouse assessed as number of writhings at 100 mg/kg, po; assay type: functional, Abdomen; procedure, shortened: as §2
Mus musculus [12] = assay: Analgesic activity against p-benzoquinone-induced abdominal constriction in Swiss albino mouse assessed as number of writhings at 200 mg/kg, po; assay type: functional, Abdomen; procedure, shortened: as §2
Mus musculus [13] = assay: Inhibition of p-benzoquinone-induced writhing in Swiss albino mouse at 25 mg/kg, po relative to control; assay type: functional
Procedure, shortened: (§3)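 Mice, n = 6 per group, dosed orally with a suspension in 0.5% sodium CMC. 60 min later, 0.1 ml/10 g of 2.5% […] p-benzoquinone in distilled water given ip. Abdominal writhes counted per animal for 15 min, starting 5 min after injection. Expressed as % change in mean writhing count versus vehicle controls.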

Mus musculus [14] = assay: Inhibition of p-benzoquinone-induced writhing in Swiss albino mouse at 50 mg/kg, po relative to control; assay type: functional; procedure, shortened: as §3
Mus musculus [15] = assay: Inhibition of p-benzoquinone-induced writhing in Swiss albino mouse at 100 mg/kg, po relative to control; assay type: functional; procedure, shortened: as §3
Mus musculus [16] = assay: Inhibition of p-benzoquinone-induced writhing in Swiss albino mouse at 200 mg/kg, po relative to control; assay type: functional; procedure, shortened: as §3
Mus musculus [17] = assay: Gastric-ulcerogenic effect in Swiss albino mouse assessed as lesions at 25 mg/kg, po; assay type: functional, organism-based; design: dose 25 mg/kg
Procedure, shortened: (§4)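 Mice killed under deep ether anesthesia 3 h after the writhing test; the oral dose in 0.5% CMC was the one used in that test. Stomachs removed, opened along the great curvature and examined under a dissecting microscope for lesions or bleeding. Reported as ratio of ulceration; n = 6.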

Mus musculus [18] = assay: Gastric-ulcerogenic effect in Swiss albino mouse assessed as lesions at 50 mg/kg, po; assay type: functional, organism-based; design: dose 50 mg/kg; procedure, shortened: as §4
Mus musculus [19] = assay: Gastric-ulcerogenic effect in Swiss albino mouse assessed as lesions at 100 mg/kg, po; assay type: functional, organism-based; design: dose 100 mg/kg; procedure, shortened: as §4
Mus musculus [20] = assay: Gastric-ulcerogenic effect in Swiss albino mouse assessed as lesions at 200 mg/kg, po; assay type: functional, organism-based; design: dose 200 mg/kg; procedure, shortened: as §4
Mus musculus [21] = assay: Antiinflammatory activity against carrageenan-induced paw edema in Swiss albino mouse assessed as swelling thickness at 25 mg/kg, po after 90 mins; assay type: functional; procedure, shortened: as §1
Mus musculus [22] = assay: Antiinflammatory activity against carrageenan-induced paw edema in Swiss albino mouse assessed as swelling thickness at 25 mg/kg, po after 180 mins; assay type: functional; procedure, shortened: as §1
Mus musculus [23] = assay: Antiinflammatory activity against carrageenan-induced paw edema in Swiss albino mouse assessed as swelling thickness at 25 mg/kg, po after 270 mins; assay type: functional; procedure, shortened: as §1
Mus musculus [24] = assay: Antiinflammatory activity against carrageenan-induced paw edema in Swiss albino mouse assessed as swelling thickness at 25 mg/kg, po after 360 mins; assay type: functional; procedure, shortened: as §1
Mus musculus [25] = assay: Antiinflammatory activity against carrageenan-induced paw edema in Swiss albino mouse assessed as swelling thickness at 50 mg/kg, po after 180 mins; assay type: functional; procedure, shortened: as §1
Mus musculus [26] = assay: Antiinflammatory activity against carrageenan-induced paw edema in Swiss albino mouse assessed as swelling thickness at 50 mg/kg, po after 270 mins; assay type: functional; procedure, shortened: as §1
Mus musculus [27] = assay: Antiinflammatory activity against carrageenan-induced paw edema in Swiss albino mouse assessed as swelling thickness at 50 mg/kg, po after 360 mins; assay type: functional; procedure, shortened: as §1
Mus musculus [28] = assay: Antiinflammatory activity against carrageenan-induced paw edema in Swiss albino mouse assessed as swelling thickness at 200 mg/kg, po after 90 mins; assay type: functional; procedure, shortened: as §1
Mus musculus [29] = assay: Antiinflammatory activity against carrageenan-induced paw edema in Swiss albino mouse assessed as swelling thickness at 200 mg/kg, po after 180 mins; assay type: functional; procedure, shortened: as §1
Mus musculus [30] = assay: Antiinflammatory activity against carrageenan-induced paw edema in Swiss albino mouse assessed as swelling thickness at 200 mg/kg, po after 270 mins; assay type: functional; procedure, shortened: as §1
Mus musculus [31] = assay: Antiinflammatory activity against carrageenan-induced paw edema in Swiss albino mouse assessed as swelling thickness at 200 mg/kg, po after 360 mins; assay type: functional; procedure, shortened: as §1
Mus musculus [32] = assay: Inhibition of carrageenan-induced paw edema in Swiss albino mouse at 25 mg/kg, po after 90 mins relative to control; assay type: functional; details: 1.5 h; procedure, shortened: as §1
Mus musculus [33] = assay: Inhibition of carrageenan-induced paw edema in Swiss albino mouse at 25 mg/kg, po after 180 mins relative to control; assay type: functional; details: 3 h; procedure, shortened: as §1
Mus musculus [34] = assay: Inhibition of carrageenan-induced paw edema in Swiss albino mouse at 25 mg/kg, po after 270 mins relative to control; assay type: functional; details: 4.5 h; procedure, shortened: as §1
Mus musculus [35] = assay: Inhibition of carrageenan-induced paw edema in Swiss albino mouse at 25 mg/kg, po after 360 mins relative to control; assay type: functional; details: 6 h; procedure, shortened: as §1
Mus musculus [36] = assay: Inhibition of carrageenan-induced paw edema in Swiss albino mouse at 50 mg/kg, po after 90 mins relative to control; assay type: functional; details: 1.5 h
Procedure, shortened: (§5)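 Mice, n = 6 per group. Test agent given orally as a suspension in 0.5% sodium CMC in distilled water; controls received vehicle only. Afterwards, 0.5 mg/25 ll carrageenan in saline (154 mM NaCl) injected subplantar into the right hind paw, saline into the left. Right-minus-left footpad thickness measured by dial gauge caliper every 90 min for 6 h. Inhibition is relative to vehicle-control group means.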

Mus musculus [37] = assay: Inhibition of carrageenan-induced paw edema in Swiss albino mouse at 50 mg/kg, po after 180 mins relative to control; assay type: functional; details: 3 h; procedure, shortened: as §1
Mus musculus [38] = assay: Inhibition of carrageenan-induced paw edema in Swiss albino mouse at 50 mg/kg, po after 270 mins relative to control; assay type: functional; details: 4.5 h; procedure, shortened: as §5
Mus musculus [39] = assay: Inhibition of carrageenan-induced paw edema in Swiss albino mouse at 50 mg/kg, po after 360 mins relative to control; assay type: functional; details: 6 h; procedure, shortened: as §5
Mus musculus [40] = assay: Antiinflammatory activity against carrageenan-induced paw edema in Swiss albino mouse assessed as swelling thickness at 50 mg/kg, po after 90 mins; assay type: functional; procedure, shortened: as §1

In the case of `CSc1nnc(-c2ccc(Cl)cc2)[nH]1`, the Activity (Mus musculus [1]) is reported as 34 10^-2mm, the Activity (Mus musculus [2]) is reported as 38.3 10^-2mm and the Activity (Mus musculus [3]) is reported as 43 10^-2mm. For the same molecule, the Activity (Mus musculus [4]) was 48 10^-2mm, the inhibition in vivo at 100 mg/kg (Mus musculus [5]) was 24.1% and the inhibition in vivo at 100 mg/kg (Mus musculus [6]) was 25.6%. For the same molecule, the inhibition in vivo at 100 mg/kg (Mus musculus [7]) was 26.9%, the inhibition in vivo at 100 mg/kg (Mus musculus [8]) was 30.2% and the Activity (Mus musculus [9]) was 44.7. It also gave an Activity (Mus musculus [10]) of 34.1, an Activity (Mus musculus [11]) of 34.1 and an Activity (Mus musculus [12]) of 43.3. It also gave an inhibition in vivo at 25 mg/kg (Mus musculus [13]) of 13%, an inhibition in vivo at 50 mg/kg (Mus musculus [14]) of 33.7% and an inhibition in vivo at 100 mg/kg (Mus musculus [15]) of 27.9%. For the same molecule, the inhibition in vivo at 200 mg/kg (Mus musculus [16]) was 15.8%, the Activity (Mus musculus [17]) was “Active” and the Activity (Mus musculus [18]) was “Active”. The Activity (Mus musculus [19]) was “Active”, the Activity (Mus musculus [20]) was “Active” and the Activity (Mus musculus [21]) was 43.5 10^-2mm. For the same molecule, the Activity (Mus musculus [22]) was 48.9 10^-2mm, the Activity (Mus musculus [23]) was 51.5 10^-2mm and the Activity (Mus musculus [24]) was 58.9 10^-2mm. The Activity (Mus musculus [25]) was 41.2 10^-2mm, the Activity (Mus musculus [26]) was 42.2 10^-2mm and the Activity (Mus musculus [27]) was 47.1 10^-2mm. For the same molecule, the Activity (Mus musculus [28]) was 54.7 10^-2mm, the Activity (Mus musculus [29]) was 61.2 10^-2mm and the Activity (Mus musculus [30]) was 65.9 10^-2mm. For the same molecule, the Activity (Mus musculus [31]) was 76.8 10^-2mm, the inhibition in vivo at 25 mg/kg (Mus musculus [32]) was 18.2% and the inhibition in vivo at 25 mg/kg (Mus musculus [33]) was 17.7%. The inhibition in vivo at 25 mg/kg (Mus musculus [34]) was 20.5%, the inhibition in vivo at 25 mg/kg (Mus musculus [35]) was 18.2% and the inhibition in vivo at 50 mg/kg (Mus musculus [36]) was 29.7%. The inhibition in vivo at 50 mg/kg (Mus musculus [37]) was 30.6%, the inhibition in vivo at 50 mg/kg (Mus musculus [38]) was 34.9% and the inhibition in vivo at 50 mg/kg (Mus musculus [39]) was 34.6%. For the same molecule, the Activity (Mus musculus [40]) was 37.4 10^-2mm.
